The target in assay [1] is 5-hydroxytryptamine receptor 1A (Homo sapiens) (UniProt P08908). Kind of assay: Binding affinity to 5HT1A receptor (unknown origin) receptor at 10 uM relative to control. A digest of the protocol:
(§1)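 Broad radioligand-binding and enzyme screening panel covering 42 targets (biogenic amine and neuropeptide receptors, ion channels, neurotransmitter transporters, acetylcholinesterase). Single test concentration of 10 μM. Results expressed as binding relative to control, with a hit defined as >50% of control.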

Assay [2] concerns the target Serine/threonine-protein kinase Chk1 (Homo sapiens) (UniProt O14757). In words: Inhibition of recombinant full length His-tagged human CHK1 expressed in baculovirus expression system at 1 uM by FRET assay relative to control.
Assay [3] concerns the target Mitogen-activated protein kinase kinase kinase kinase 4 (Homo sapiens) (UniProt O95819). In words: Inhibition of recombinant GST-tagged human MAP4K4 (1 to 328 residues) expressed in baculovirus expression system at 1 uM by FRET assay relative to control. A digest of the protocol:
(§2)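 Single-point screen at 1 μM compound in a 220-kinase panel run by Life Technologies (SelectScreen). Z′-LYTE format: phosphorylation of a labeled peptide substrate read by FRET. Values are reported as percent inhibition.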

The target of assay [4] is Dual specificity mitogen-activated protein kinase kinase 3 (Homo sapiens) (UniProt P46734). In words: Inhibition of recombinant full length GST-tagged human MEK3 expressed in baculovirus expression system at 1 uM by FRET assay relative to control. A digest of the protocol:
(§3)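 Single-concentration screen at 1 μM in Life Technologies SelectScreen, across a 220-kinase panel. Z′-LYTE format measures phosphorylation of a labeled peptide by FRET. Results are reported as percent inhibition.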

The target of assay [5] is Endothelin-1 receptor (Homo sapiens) (UniProt P25101). Kind of assay: Binding affinity to recombinant human ETA receptor at 10 uM relative to control. A digest of the protocol:
as §1

Assay [6] concerns the target Macrophage colony-stimulating factor 1 receptor (Homo sapiens, UniProt P07333). In words: Inhibition of recombinant His-tagged human CSF1R cytoplasmic domain (538 to 910 residues) expressed in baculovirus expression system at 1 uM by FRET assay relative to control. A digest of the protocol:
as §2

The target of assay [7] is Tyrosine-protein kinase Fes/Fps (Homo sapiens) (UniProt P07332). Kind of assay: Inhibition of recombinant full length His-tagged human FES cytoplasmic domain expressed in baculovirus expression system at 1 uM by FRET assay relative to control.
The target in assay [8] is Histamine H2 receptor (Homo sapiens) (UniProt P25021). Kind of assay: Binding affinity to recombinant human H2 receptor at 10 uM relative to control. A digest of the protocol: as §1
In assay [9] the target is Receptor-type tyrosine-protein kinase FLT3 (Homo sapiens, UniProt P36888). In words: Inhibition of recombinant His-tagged human FLT3 cytoplasmic domain expressed in baculovirus expression system by FRET assay.
The target in assay [10] is Fibroblast growth factor receptor 3 (Homo sapiens) (UniProt P22607). Kind of assay: Inhibition of recombinant His-tagged FGFR3 human cytoplasmic domain expressed in baculovirus expression system at 1 uM by FRET assay relative to control. In a few lines: as §2
For assay [11], the target named is Insulin receptor-related protein (Homo sapiens) (UniProt P14616). In words: Inhibition of recombinant GST-tagged human IRR cytoplasmic domain (944 to 1297 residues) expressed in baculovirus expression system at 1 uM by FRET relative to control. In a few lines: as §2
In assay [12] the target is G protein-coupled receptor kinase 3 (Homo sapiens) (UniProt P35626). In words: Inhibition of recombinant full length GST-tagged human GRK3 expressed in baculovirus expression system at 1 uM by FRET relative to control. In a few lines: as §3
For assay [13], the target named is Serine/threonine-protein kinase Sgk2 (Homo sapiens) (UniProt Q9HBY8). Kind of assay: Inhibition of recombinant full length GST-tagged human SGK2 catalytic domain (54 to 427 residues) expressed in baculovirus expression system at 1 uM by FRET assay relative to control. In a few lines:
as §3

Assay [14] concerns the target T1, Mitogen-activated protein kinase kinase kinase 12 (Homo sapiens, UniProt Q12852).
T1 sequence (Q12852 whole entry): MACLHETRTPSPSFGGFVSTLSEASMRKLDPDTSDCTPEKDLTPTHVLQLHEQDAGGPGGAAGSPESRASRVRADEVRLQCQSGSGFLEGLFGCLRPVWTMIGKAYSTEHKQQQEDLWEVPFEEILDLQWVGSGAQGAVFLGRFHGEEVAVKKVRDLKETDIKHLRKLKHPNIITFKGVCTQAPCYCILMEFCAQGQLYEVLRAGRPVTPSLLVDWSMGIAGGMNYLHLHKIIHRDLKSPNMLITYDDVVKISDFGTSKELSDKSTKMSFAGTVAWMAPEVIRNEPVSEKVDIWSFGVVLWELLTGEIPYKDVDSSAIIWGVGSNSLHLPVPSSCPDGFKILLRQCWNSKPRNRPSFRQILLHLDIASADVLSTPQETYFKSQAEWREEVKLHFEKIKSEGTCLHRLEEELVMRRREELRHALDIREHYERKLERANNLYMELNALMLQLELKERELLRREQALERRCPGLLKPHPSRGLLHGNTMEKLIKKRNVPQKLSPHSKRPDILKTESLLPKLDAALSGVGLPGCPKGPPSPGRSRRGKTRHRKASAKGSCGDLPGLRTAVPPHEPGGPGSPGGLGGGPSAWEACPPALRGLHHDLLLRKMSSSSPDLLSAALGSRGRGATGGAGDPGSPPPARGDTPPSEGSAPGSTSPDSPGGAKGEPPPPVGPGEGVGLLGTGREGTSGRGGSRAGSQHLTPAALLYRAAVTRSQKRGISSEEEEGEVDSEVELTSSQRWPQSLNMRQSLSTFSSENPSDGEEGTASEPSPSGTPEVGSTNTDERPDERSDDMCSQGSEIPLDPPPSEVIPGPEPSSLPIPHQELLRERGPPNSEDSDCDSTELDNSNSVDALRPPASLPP
Kind of assay: Binding affinity to N-terminally GST-tagged wild type human DLK (1 to 520 residues) expressed in sf21 insect cells using N-terminally His-tagged MKK4 K131M as substrate after 60 mins in presence of ATP by TR-FRET assay.

Assay [15] concerns the target Dual specificity mitogen-activated protein kinase kinase 1 (Homo sapiens) (UniProt Q02750). Kind of assay: Inhibition of recombinant full length His-tagged human MEK1 expressed in baculovirus expression system at 1 uM by FRET assay relative to control.
For assay [16], the target named is Calcium/calmodulin-dependent protein kinase kinase 1 (Homo sapiens) (UniProt Q8N5S9). Kind of assay: Inhibition of recombinant full length His-tagged human CAMKK1 expressed in baculovirus expression system at 1 uM by FRET assay relative to control.
In assay [17] the target is Serine/threonine-protein kinase PAK 3 (Homo sapiens) (UniProt O75914). In words: Inhibition of recombinant full length His-tagged human PAK3 expressed in baculovirus expression system at 1 uM by FRET assay relative to control.
Assay [18] addresses Mitogen-activated protein kinase 14 (Homo sapiens) (UniProt Q16539). Kind of assay: Inhibition of recombinant full length GST-tagged human p38alpha expressed in Escherichia coli at 1 uM by FRET assay relative to control.
For assay [19], the target named is Ephrin type-B receptor 1 (Homo sapiens) (UniProt P54762). Kind of assay: Inhibition of recombinant GST-tagged human EphB1 cytoplasmic domain expressed in baculovirus expression system at 1 uM by FRET assay relative to control. A digest of the protocol:
as §2

Molecules are shown by their SMILES.

Chain of Serine/threonine-protein kinase PAK 3 (Homo sapiens) (O75914 whole entry, looked up): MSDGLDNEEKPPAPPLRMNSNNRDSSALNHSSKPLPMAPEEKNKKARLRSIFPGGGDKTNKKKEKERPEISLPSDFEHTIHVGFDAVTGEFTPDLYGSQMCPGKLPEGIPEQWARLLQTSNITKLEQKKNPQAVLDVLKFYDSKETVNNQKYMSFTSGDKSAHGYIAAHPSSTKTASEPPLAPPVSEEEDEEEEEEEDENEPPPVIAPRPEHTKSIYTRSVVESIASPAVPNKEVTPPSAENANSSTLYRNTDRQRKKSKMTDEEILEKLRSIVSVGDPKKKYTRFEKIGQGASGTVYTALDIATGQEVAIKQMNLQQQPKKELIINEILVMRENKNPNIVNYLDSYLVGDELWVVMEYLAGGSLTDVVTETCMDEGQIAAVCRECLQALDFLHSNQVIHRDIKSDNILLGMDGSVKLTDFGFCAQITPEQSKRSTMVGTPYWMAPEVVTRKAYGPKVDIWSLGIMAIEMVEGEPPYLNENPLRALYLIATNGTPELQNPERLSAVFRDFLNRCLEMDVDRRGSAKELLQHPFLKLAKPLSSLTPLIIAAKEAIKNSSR
Chain of Tyrosine-protein kinase Fes/Fps (Homo sapiens) (P07332 whole entry, the tested form may be a part): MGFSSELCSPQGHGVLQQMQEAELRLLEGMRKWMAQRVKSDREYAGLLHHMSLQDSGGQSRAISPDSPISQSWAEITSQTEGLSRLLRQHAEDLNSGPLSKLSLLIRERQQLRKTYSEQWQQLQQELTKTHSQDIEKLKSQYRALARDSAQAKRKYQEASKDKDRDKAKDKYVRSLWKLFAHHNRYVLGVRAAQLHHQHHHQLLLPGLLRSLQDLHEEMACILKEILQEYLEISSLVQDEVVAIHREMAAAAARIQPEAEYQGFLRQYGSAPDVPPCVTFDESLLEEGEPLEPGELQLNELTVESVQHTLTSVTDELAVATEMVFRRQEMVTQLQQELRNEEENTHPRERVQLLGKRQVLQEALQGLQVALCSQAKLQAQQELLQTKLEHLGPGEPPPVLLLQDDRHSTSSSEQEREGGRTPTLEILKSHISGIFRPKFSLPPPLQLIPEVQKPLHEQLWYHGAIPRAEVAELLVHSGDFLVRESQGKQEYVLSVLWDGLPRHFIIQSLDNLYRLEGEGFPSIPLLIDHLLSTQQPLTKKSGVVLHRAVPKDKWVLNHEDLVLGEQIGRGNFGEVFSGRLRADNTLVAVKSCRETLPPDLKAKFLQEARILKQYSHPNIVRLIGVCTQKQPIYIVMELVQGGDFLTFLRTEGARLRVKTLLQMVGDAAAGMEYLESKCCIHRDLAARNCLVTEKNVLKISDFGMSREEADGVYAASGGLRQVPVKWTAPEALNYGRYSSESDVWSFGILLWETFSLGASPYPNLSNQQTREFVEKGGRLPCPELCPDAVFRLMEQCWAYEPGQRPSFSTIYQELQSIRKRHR
Chain of 5-hydroxytryptamine receptor 1A (Homo sapiens) (P08908 whole entry): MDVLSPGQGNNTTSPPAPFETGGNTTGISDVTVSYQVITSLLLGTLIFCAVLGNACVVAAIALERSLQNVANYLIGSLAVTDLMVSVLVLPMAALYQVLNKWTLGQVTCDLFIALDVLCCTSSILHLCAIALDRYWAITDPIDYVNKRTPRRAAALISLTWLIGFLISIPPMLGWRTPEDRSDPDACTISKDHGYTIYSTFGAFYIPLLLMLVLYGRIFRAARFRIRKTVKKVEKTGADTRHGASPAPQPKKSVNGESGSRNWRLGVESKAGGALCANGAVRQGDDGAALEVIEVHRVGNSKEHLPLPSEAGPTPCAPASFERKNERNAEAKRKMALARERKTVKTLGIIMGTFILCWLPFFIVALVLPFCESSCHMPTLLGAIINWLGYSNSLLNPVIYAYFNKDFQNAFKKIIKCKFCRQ
Chain of Calcium/calmodulin-dependent protein kinase kinase 1 (Homo sapiens) (Q8N5S9 whole entry, looked up): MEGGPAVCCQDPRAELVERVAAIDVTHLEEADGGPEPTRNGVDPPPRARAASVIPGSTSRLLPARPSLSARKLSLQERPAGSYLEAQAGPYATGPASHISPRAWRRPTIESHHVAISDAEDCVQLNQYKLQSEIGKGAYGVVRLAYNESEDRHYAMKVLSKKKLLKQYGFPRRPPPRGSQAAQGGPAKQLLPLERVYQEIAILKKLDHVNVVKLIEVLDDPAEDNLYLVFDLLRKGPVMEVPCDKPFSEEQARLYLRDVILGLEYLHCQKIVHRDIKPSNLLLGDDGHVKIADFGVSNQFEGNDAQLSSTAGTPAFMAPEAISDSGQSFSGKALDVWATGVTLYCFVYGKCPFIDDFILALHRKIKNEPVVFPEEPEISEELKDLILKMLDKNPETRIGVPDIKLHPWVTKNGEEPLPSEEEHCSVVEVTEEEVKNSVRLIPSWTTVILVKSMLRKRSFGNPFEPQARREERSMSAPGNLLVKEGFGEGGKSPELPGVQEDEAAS
Chain of Dual specificity mitogen-activated protein kinase kinase 3 (Homo sapiens) (P46734 whole entry): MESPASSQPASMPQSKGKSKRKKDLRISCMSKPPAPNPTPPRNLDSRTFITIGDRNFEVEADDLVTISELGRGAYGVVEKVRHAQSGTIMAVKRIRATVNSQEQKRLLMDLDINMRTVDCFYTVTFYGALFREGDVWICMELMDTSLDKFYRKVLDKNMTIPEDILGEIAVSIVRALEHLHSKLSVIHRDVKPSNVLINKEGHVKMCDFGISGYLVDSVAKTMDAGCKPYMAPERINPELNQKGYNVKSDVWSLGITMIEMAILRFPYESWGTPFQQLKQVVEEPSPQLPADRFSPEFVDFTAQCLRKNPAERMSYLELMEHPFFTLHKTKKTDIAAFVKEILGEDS
Chain of Macrophage colony-stimulating factor 1 receptor (P07333 whole entry, the tested form may be a part): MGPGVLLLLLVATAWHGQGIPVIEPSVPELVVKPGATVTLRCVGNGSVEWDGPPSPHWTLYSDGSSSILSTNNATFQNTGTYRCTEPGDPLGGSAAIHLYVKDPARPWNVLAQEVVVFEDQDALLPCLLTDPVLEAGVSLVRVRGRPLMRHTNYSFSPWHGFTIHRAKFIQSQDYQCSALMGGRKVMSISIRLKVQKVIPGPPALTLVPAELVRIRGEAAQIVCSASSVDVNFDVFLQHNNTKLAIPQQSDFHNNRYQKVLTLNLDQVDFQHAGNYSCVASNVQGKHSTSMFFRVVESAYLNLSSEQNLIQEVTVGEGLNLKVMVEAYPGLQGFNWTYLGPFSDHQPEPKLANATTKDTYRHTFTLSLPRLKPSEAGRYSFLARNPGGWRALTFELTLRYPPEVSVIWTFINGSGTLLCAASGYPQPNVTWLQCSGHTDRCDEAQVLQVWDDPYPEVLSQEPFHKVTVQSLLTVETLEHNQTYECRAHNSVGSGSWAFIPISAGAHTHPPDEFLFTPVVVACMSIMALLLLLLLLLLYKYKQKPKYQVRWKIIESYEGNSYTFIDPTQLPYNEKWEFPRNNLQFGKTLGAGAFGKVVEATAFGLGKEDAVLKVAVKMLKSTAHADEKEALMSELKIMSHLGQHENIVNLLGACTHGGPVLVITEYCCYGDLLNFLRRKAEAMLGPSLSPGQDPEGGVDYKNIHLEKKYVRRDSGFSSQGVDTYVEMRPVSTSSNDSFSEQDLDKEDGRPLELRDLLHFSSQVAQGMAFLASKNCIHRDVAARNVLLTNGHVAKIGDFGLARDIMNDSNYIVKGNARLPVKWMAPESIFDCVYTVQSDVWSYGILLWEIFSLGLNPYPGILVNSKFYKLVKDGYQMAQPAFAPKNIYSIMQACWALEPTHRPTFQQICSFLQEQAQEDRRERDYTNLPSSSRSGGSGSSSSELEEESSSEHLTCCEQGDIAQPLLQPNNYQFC
Chain of Fibroblast growth factor receptor 3 (Homo sapiens) (P22607 23-806 limits assumed): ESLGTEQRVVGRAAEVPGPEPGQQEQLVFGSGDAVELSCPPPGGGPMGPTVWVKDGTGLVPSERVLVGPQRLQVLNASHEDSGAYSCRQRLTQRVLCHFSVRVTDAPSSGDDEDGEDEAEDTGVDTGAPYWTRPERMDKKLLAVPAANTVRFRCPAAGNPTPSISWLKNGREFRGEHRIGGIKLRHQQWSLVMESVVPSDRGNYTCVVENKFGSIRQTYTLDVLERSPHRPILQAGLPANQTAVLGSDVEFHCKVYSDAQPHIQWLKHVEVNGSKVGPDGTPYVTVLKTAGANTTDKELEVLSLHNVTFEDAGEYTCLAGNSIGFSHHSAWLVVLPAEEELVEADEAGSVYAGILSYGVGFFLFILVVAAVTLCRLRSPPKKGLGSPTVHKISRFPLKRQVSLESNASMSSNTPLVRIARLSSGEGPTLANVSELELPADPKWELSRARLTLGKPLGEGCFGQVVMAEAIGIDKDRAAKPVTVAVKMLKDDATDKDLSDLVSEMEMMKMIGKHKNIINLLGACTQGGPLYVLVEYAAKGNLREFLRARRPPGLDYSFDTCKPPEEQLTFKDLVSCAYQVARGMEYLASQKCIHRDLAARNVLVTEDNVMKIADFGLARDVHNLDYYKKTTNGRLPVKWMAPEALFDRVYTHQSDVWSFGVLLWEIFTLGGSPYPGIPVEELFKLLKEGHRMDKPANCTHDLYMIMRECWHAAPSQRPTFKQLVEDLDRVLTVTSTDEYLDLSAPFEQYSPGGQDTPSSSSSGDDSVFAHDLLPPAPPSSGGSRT
Chain of Serine/threonine-protein kinase Sgk2 (Homo sapiens) (Q9HBY8 whole entry, the tested form may be a part): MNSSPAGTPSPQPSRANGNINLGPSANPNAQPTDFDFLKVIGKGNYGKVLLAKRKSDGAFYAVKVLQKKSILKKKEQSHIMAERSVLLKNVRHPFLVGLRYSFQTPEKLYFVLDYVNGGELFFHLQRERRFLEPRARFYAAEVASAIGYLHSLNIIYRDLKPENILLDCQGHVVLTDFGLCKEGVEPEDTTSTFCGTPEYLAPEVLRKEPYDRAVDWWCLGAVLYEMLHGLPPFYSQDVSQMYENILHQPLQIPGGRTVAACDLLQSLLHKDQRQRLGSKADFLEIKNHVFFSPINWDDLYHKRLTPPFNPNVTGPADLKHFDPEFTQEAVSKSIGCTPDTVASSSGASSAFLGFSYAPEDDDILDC

On to `CC(C)n1nc(-c2cnc(N)c(OC(F)(F)F)c2)cc1[C@H]1[C@@H]2CN(C3COC3)C[C@@H]21`, for which the Activity in [1], in assay [5] and in [8] was above 50% throughout. Further, the inhibition in assay [2] is 4.4%; in assay [3] it was 22.1%; in [4], 3.6%; in [6] it was 46.3%; in assay [7] it was 17.1%; in [10], -1.8%. The inhibition was 32.7% in assay [11]; -2.3% in [12]; 2.7% in assay [13]; 14.8% in assay [15]; -7.5% in [16]; 3.6% in [17]. Also, the inhibition in assay [18] turned out to be 1.1%; in assay [19] it was 10.1%. Also, the IC50 in assay [9] came out at 709 nM. The Ki in assay [14] came out at 3 nM.
`Nc1ncc(-c2cc([C@H]3[C@@H]4CN(C5COC5)C[C@@H]43)n(CC3CC3)n2)cc1C(F)(F)F`: the Activity in [1], in [5] and in assay [8] was above 50% throughout. Moreover, the inhibition is 2.9% in assay [2]; 21.4% in [3]; -2.7% in assay [4]; 54.1% in assay [6]; 21.1% in assay [7]; -9.3% in assay [10]. Further, the inhibition in assay [11] is 15.9%; in assay [12], 0.5%; in assay [13], 0.3%; in assay [15] it was 0%; in assay [16], -0.3%; in assay [17], 17.2%. Besides, the inhibition was 5.8% in assay [18] and 5.9% in assay [19]. The IC50 in assay [9] stood at 238 nM. The inhibition constant (Ki) in assay [14] turned out to be 4 nM.

By inhibition is commonly meant the change of the read-out against control, counted positive when it falls. Broadly, the IC50 is the concentration that gives 50% inhibition. The term Ki denotes a dissociation constant, usually derived from enzyme kinetics or from competition with a known ligand.

Values taken from ChEMBL document CHEMBL4118097, “Selective Inhibitors of Dual Leucine Zipper Kinase (DLK, MAP3K12) with Activity in a Model of Alzheimer's Disease” (J Med Chem, 2017).
